Tests used:
Colon [1] = assay: Biodistribution in 50 mg/kg cyclosporin A pretreated Wistar rat colon at 49+/-11 MBq, iv after 80 mins; type: ADME, organism-based; parameters: dose 50 mg/kg, route intravenous; conditions: in vivo
Outline: (§1)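 Male Wistar rats pretreated via tail vein with saline or cyclosporin A (50 mg/kg, commercial solution), then given the [11C] tracer via penile vein. After microPET scanning the anesthetized rats were killed. Tissues were excised and weighed, and blood was centrifuged into plasma and cells. γ counting with decay correction. Results as SUV (tissue MBq/g × body weight/injected dose).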

Bone [2] = assay: Biodistribution in 50 mg/kg cyclosporin A pretreated Wistar rat bone at 49+/-11 MBq, iv after 80 mins; type: ADME, organism-based, Bone element; parameters: dose 50 mg/kg, route intravenous; conditions: in vivo
Outline: (§2)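 Male Wistar rats pretreated with saline or cyclosporin A (50 mg/kg) via tail vein, then given the [11C] tracer via penile vein. Tissues excised after scanning and weighed. γ counting with decay correction. Results as SUV normalized to body weight and injected dose.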

[3] = Biodistribution in 50 mg/kg cyclosporin A pretreated Wistar rat parietal/temporal/occipital cortex at 49+/-11 MBq, iv after 80 mins; type: ADME, organism-based; parameters: dose 50 mg/kg, route intravenous; conditions: in vivo
Colon [4] = assay: Biodistribution in Wistar rat colon at 38+/-8 MBq, iv after 80 mins; type: ADME, organism-based; conditions: in vivo
Outline: (§3)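 Male Wistar rats (12 h light/dark, chow ad libitum) were fitted with a femoral arterial cannula under isoflurane. They were pretreated via tail vein with saline, cyclosporin A (50 mg/kg), or nonradioactive tracer compound (15 mg/kg; 10 mg/mL in saline with 35% ethanol). The 11C tracer was then given via penile vein, followed by 76 min microPET. Animals were then terminated; excised tissues were weighed and gamma-counted with decay correction. Values are SUVs (tissue MBq/g × body weight g / injected MBq).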

[5] = Biodistribution in 50 mg/kg cyclosporin A pretreated Wistar rat bulbus olfactorius at 49+/-11 MBq, iv after 80 mins; type: ADME, organism-based, Olfactory bulb; parameters: dose 50 mg/kg, route intravenous; conditions: in vivo; outline: as §1
[6] = Biodistribution in Wistar rat entorhinal cortex at 38+/-8 MBq, iv after 80 mins; type: ADME, organism-based; conditions: in vivo; outline: as §3
Heart [7] = assay: Biodistribution in 50 mg/kg cyclosporin A pretreated Wistar rat heart at 49+/-11 MBq, iv after 80 mins; type: ADME, organism-based; parameters: dose 50 mg/kg, route intravenous; conditions: in vivo
Rattus norvegicus [8] = assay: AUC in 50 mg/kg cyclosporin A pretreated Wistar rat at 49+/-11 MBq, iv; type: ADME, organism-based, Plasma; parameters: dose 50 mg/kg, route intravenous; conditions: in vivo
Outline: (§4)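 Male Wistar rats with a femoral arterial cannula placed under isoflurane. Saline or cyclosporin A (50 mg/kg, commercial solution) given via tail vein, then the [11C] tracer via penile vein. Dynamic microPET over the brain for 76 min, with 14 arterial samples to 60 min. Plasma counted in a γ counter. AUC of whole-brain or plasma SUV over 0-60 min.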

Plasma [9] = assay: Biodistribution in Wistar rat plasma at 38+/-8 MBq, iv after 80 mins; type: ADME, organism-based; conditions: in vivo
Outline: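 Male Wistar rats under isoflurane were given tracer via the penile vein after tail-vein pretreatment with saline or drug. At the end of a 76 min microPET scan the anesthetized animals were terminated. Blood was collected and centrifuged 5 min at 1000g for plasma. Plasma was weighed, γ-counted with decay correction and expressed as SUV (tissue MBq/g × body weight/injected dose).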

[10] = Biodistribution in 50 mg/kg cyclosporin A pretreated Wistar rat entorhinal cortex at 49+/-11 MBq, iv after 80 mins; type: ADME, organism-based; parameters: dose 50 mg/kg, route intravenous; conditions: in vivo; outline: as §1
Duodenum [11] = assay: Biodistribution in 50 mg/kg cyclosporin A pretreated Wistar rat duodenum at 49+/-11 MBq, iv after 80 mins; type: ADME, organism-based; parameters: dose 50 mg/kg, route intravenous; conditions: in vivo; outline: as §1
Bone [12] = assay: Biodistribution in Wistar rat bone at 38+/-8 MBq, iv after 80 mins; type: ADME, organism-based, Bone element; conditions: in vivo
[13] = Biodistribution in 50 mg/kg cyclosporin A pretreated Wistar rat red blood cells at 49+/-11 MBq, iv after 80 mins; type: ADME, organism-based, Erythrocyte; parameters: dose 50 mg/kg, route intravenous; conditions: in vivo
[14] = Biodistribution in 50 mg/kg cyclosporin A pretreated Wistar rat trachea at 49+/-11 MBq, iv after 80 mins; type: ADME, organism-based; parameters: dose 50 mg/kg, route intravenous; conditions: in vivo
Duodenum [15] = assay: Biodistribution in Wistar rat duodenum at 38+/-8 MBq, iv after 80 mins; type: ADME, organism-based; conditions: in vivo; outline: as §3
Striatum [16] = assay: Biodistribution in 50 mg/kg cyclosporin A pretreated Wistar rat striatum at 49+/-11 MBq, iv after 80 mins; type: ADME, organism-based; parameters: dose 50 mg/kg, route intravenous; conditions: in vivo
Cerebellum [17] = assay: Biodistribution in 50 mg/kg cyclosporin A pretreated Wistar rat cerebellum at 49+/-11 MBq, iv after 80 mins; type: ADME, organism-based; parameters: dose 50 mg/kg, route intravenous; conditions: in vivo; outline: as §1
[18] = Biodistribution in Wistar rat fat at 38+/-8 MBq, iv after 80 mins; type: ADME, organism-based, Adipose tissue; conditions: in vivo; outline: as §3
Muscle tissue [19] = assay: Biodistribution in Wistar rat muscle at 38+/-8 MBq, iv after 80 mins; type: ADME, organism-based; conditions: in vivo; outline: as §3
Liver [20] = assay: Biodistribution in 50 mg/kg cyclosporin A pretreated Wistar rat liver at 49+/-11 MBq, iv after 80 mins; type: ADME, organism-based; parameters: dose 50 mg/kg, route intravenous; conditions: in vivo
Lung = assay: Biodistribution in 50 mg/kg cyclosporin A pretreated Wistar rat lung at 49+/-11 MBq, iv after 80 mins; type: ADME, organism-based; parameters: dose 50 mg/kg, route intravenous; conditions: in vivo
[21] = Biodistribution in 50 mg/kg cyclosporin A pretreated Wistar rat fat at 49+/-11 MBq, iv after 80 mins; type: ADME, organism-based, Adipose tissue; parameters: dose 50 mg/kg, route intravenous; conditions: in vivo; outline: as §1
[22] = Biodistribution in 50 mg/kg cyclosporin A pretreated Wistar rat medulla at 49+/-11 MBq, iv after 80 mins; type: ADME, organism-based, Medulla of organ; parameters: dose 50 mg/kg, route intravenous; conditions: in vivo
Spleen = assay: Biodistribution in Wistar rat spleen at 38+/-8 MBq, iv after 80 mins; type: ADME, organism-based; conditions: in vivo
[23] = Biodistribution in Wistar rat cingulate cortex at 38+/-8 MBq, iv after 80 mins; type: ADME, organism-based; conditions: in vivo; outline: as §3
Ileum [24] = assay: Biodistribution in Wistar rat ileum at 38+/-8 MBq, iv after 80 mins; type: ADME, organism-based; conditions: in vivo; outline: as §3
Liver [25] = assay: Biodistribution in Wistar rat liver at 38+/-8 MBq, iv after 80 mins; type: ADME, organism-based; conditions: in vivo; outline: as §3
Rattus norvegicus [26] = assay: AUC in Wistar rat at 38+/-8 MBq, iv; type: ADME, organism-based, Plasma; conditions: in vivo; outline: as §4
[27] = Biodistribution in Wistar rat amygdala at 38+/-8 MBq, iv after 80 mins; type: ADME, organism-based; conditions: in vivo
Plasma [28] = assay: Biodistribution in Wistar rat plasma at 38+/-8 MBq, iv after 60 mins; type: ADME, organism-based; conditions: in vivo, 1 h
Pons [29] = assay: Biodistribution in 50 mg/kg cyclosporin A pretreated Wistar rat pons at 49+/-11 MBq, iv after 80 mins; type: ADME, organism-based; parameters: dose 50 mg/kg, route intravenous; conditions: in vivo
Heart [30] = assay: Biodistribution in Wistar rat heart at 38+/-8 MBq, iv after 80 mins; type: ADME, organism-based; conditions: in vivo; outline: as §3
[31] = Biodistribution in Wistar rat red blood cells at 38+/-8 MBq, iv after 80 mins; type: ADME, organism-based, Erythrocyte; conditions: in vivo
Kidney [32] = assay: Biodistribution in 50 mg/kg cyclosporin A pretreated Wistar rat kidney at 49+/-11 MBq, iv after 80 mins; type: ADME, organism-based; parameters: dose 50 mg/kg, route intravenous; conditions: in vivo
Cerebellum [33] = assay: Biodistribution in Wistar rat cerebellum at 38+/-8 MBq, iv after 80 mins; type: ADME, organism-based; conditions: in vivo
[34] = Biodistribution in Wistar rat bulbus olfactorius at 38+/-8 MBq, iv after 80 mins; type: ADME, organism-based, Olfactory bulb; conditions: in vivo
[35] = Biodistribution in 50 mg/kg cyclosporin A pretreated Wistar rat frontal cortex at 49+/-11 MBq, iv after 80 mins; type: ADME, organism-based; parameters: dose 50 mg/kg, route intravenous; conditions: in vivo
[36] = Biodistribution in 50 mg/kg cyclosporin A pretreated Wistar rat amygdala at 49+/-11 MBq, iv after 80 mins; type: ADME, organism-based; parameters: dose 50 mg/kg, route intravenous; conditions: in vivo; outline: as §2
[37] = Biodistribution in Wistar rat frontal cortex at 38+/-8 MBq, iv after 80 mins; type: ADME, organism-based; conditions: in vivo; outline: as §3
[38] = Biodistribution in 50 mg/kg cyclosporin A pretreated Wistar rat cingulate cortex at 49+/-11 MBq, iv after 80 mins; type: ADME, organism-based; parameters: dose 50 mg/kg, route intravenous; conditions: in vivo; outline: as §1
[39] = Biodistribution in Wistar rat parietal/temporal/occipital cortex at 38+/-8 MBq, iv after 80 mins; type: ADME, organism-based; conditions: in vivo; outline: as §3
Plasma [40] = assay: Biodistribution in 50 mg/kg cyclosporin A pretreated Wistar rat plasma at 49+/-11 MBq, iv after 80 mins; type: ADME, organism-based; parameters: dose 50 mg/kg, route intravenous; conditions: in vivo
Pons [41] = assay: Biodistribution in Wistar rat pons at 38+/-8 MBq, iv after 80 mins; type: ADME, organism-based; conditions: in vivo
[42] = Biodistribution in Wistar rat trachea at 38+/-8 MBq, iv after 80 mins; type: ADME, organism-based; conditions: in vivo
Striatum [43] = assay: Biodistribution in Wistar rat striatum at 38+/-8 MBq, iv after 80 mins; type: ADME, organism-based; conditions: in vivo
Ileum [44] = assay: Biodistribution in 50 mg/kg cyclosporin A pretreated Wistar rat ileum at 49+/-11 MBq, iv after 80 mins; type: ADME, organism-based; parameters: dose 50 mg/kg, route intravenous; conditions: in vivo
[45] = Biodistribution in Wistar rat medulla at 38+/-8 MBq, iv after 80 mins; type: ADME, organism-based, Medulla of organ; conditions: in vivo; outline: as §3
Pancreas = assay: Biodistribution in Wistar rat pancreas at 38+/-8 MBq, iv after 80 mins; type: ADME, organism-based; conditions: in vivo; outline: as §3
Kidney [46] = assay: Biodistribution in Wistar rat kidney at 38+/-8 MBq, iv after 80 mins; type: ADME, organism-based; conditions: in vivo; outline: as §3
Hippocampus [47] = assay: Biodistribution in 50 mg/kg cyclosporin A pretreated Wistar rat hippocampus at 49+/-11 MBq, iv after 80 mins; type: ADME, organism-based; parameters: dose 50 mg/kg, route intravenous; conditions: in vivo
Muscle tissue [48] = assay: Biodistribution in 50 mg/kg cyclosporin A pretreated Wistar rat muscle at 49+/-11 MBq, iv after 80 mins; type: ADME, organism-based; parameters: dose 50 mg/kg, route intravenous; conditions: in vivo
Hippocampus [49] = assay: Biodistribution in Wistar rat hippocampus at 38+/-8 MBq, iv after 80 mins; type: ADME, organism-based; conditions: in vivo; outline: as §3

COc1ccc(CCN([11CH3])CCCC(C#N)(c2ccc(OC)c(OC)c2)C(C)C)cc1OC (configuration not stated)
SUV (Colon [1]): 0.4 | SUV (Bone [2]): 0.38 | SUV [3]: 0.64 | SUV (Colon [4]): 0.32 | SUV [5]: 0.57 | SUV [6]: 0.027 | SUV (Heart [7]): 0.3 | AUC (Rattus norvegicus [8]): 110% | SUV (Plasma [9]): 0.13 | SUV [10]: 0.59 | SUV (Duodenum [11]): 0.63 | SUV (Bone [12]): 0.25 | SUV [13]: 0.07 | SUV [14]: 0.46 | SUV (Duodenum [15]): 0.78 | SUV (Striatum [16]): 0.55 | SUV (Cerebellum [17]): 0.6 | SUV [18]: 0.38 | SUV (Muscle tissue [19]): 0.29 | SUV (Liver [20]): 1.84 | SUV (Lung): 1.95 | SUV [21]: 0.5 | SUV [22]: 0.67 | SUV (Spleen): 0.93 | SUV [23]: 0.027 | SUV (Ileum [24]): 0.49 | SUV (Liver [25]): 1.23 | AUC (Rattus norvegicus [26]): 100% | SUV [27]: 0.034 | SUV (Plasma [28]): 0.18 | SUV (Pons [29]): 0.68 | SUV (Heart [30]): 0.24 | SUV [31]: 0.06 | SUV (Kidney [32]): 1.07 | SUV (Cerebellum [33]): 0.052 | SUV [34]: 0.038 | SUV [35]: 0.52 | SUV [36]: 0.62 | SUV [37]: 0.031 | SUV [38]: 0.5 | SUV [39]: 0.036 | SUV (Plasma [40]): 0.17 | SUV (Pons [41]): 0.034 | SUV [42]: 0.35 | SUV (Striatum [43]): 0.038 | SUV (Ileum [44]): 0.56 | SUV [45]: 0.044 | SUV (Pancreas): 0.82 | SUV (Kidney [46]): 0.61 | SUV (Hippocampus [47]): 0.54 | SUV (Muscle tissue [48]): 0.37 | SUV (Hippocampus [49]): 0.036
